Source: PubChem (several laboratories)
Hits are enriched below; roughly 1.8% of the tested compounds scored in any of these assays.
DAGLB inhibitor = blocks human DAGLB lipase activity; Q8NCG7; HEK293T DAGLB membrane lysate, EnzChek fluorogenic substrate; inhibition, % at 5.17 µM; 340,000 compounds, 0.059% hits; AID 504411; in the data active means inhibition above about 34%
Target sequence (Q8NCG7 whole entry, looked up): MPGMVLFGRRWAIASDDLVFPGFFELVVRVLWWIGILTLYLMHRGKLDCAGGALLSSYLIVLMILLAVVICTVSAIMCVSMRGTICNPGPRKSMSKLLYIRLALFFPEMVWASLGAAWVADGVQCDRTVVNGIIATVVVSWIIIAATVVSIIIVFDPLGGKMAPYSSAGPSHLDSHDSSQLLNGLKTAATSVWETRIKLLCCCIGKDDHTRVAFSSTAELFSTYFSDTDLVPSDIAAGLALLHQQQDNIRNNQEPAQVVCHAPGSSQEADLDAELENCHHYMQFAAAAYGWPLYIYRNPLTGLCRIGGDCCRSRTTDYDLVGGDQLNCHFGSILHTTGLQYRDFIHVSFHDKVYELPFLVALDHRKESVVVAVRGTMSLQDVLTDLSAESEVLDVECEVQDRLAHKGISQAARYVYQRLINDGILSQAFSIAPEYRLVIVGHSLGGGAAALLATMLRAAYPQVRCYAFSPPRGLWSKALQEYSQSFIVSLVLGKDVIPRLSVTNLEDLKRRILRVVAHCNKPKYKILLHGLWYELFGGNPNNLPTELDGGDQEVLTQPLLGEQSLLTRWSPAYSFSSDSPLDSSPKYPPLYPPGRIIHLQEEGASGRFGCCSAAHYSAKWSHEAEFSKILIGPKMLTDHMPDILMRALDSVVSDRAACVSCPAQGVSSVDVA
hiPSC survival = increases survival of single human iPS cells; hiPSC single-cell survival, ATPlite luminescence; 100% = ROCK inhibitor wells, 0% = DMSO; survival enhancement, % at 20 µM; 360,000 compounds, 0.044% hits; AID 602274; in the data active means survival enhancement above about 18%;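 further: cells exposed to compounds for 16 hours before the ATP read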
SKN-1 block = C. elegans SKN-1 inhibition; C. elegans VP596 Pgst-4::GFP/RFP ratio, acrylamide-induced, 24 h; 360,000 compounds, 0.49% hits; inhibition, % at 21.8 µM;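 active means interference check ratio from 0.5 to 1.5 plus GFP to RFP signal ratio inhibition reaching or exceeding a fixed threshold, cut at about 30% in these data, passing the limit was not always enough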
rRNA inh HTS = inhibitors of bacterial rRNA selective over humanized ribosomes; E. coli WT GFP vs humanized-ribosome RFP mutants, fluorescence, 24 h; active compounds read low; DMSO median 0, no signal -100; 350,000 compounds, 1.6% hits; GFP signal change (wild-type ribosome), % (test concentration not listed);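 active means significant combined selectivity score with lowered wild-type GFP, culture density cut under 30%, mutant RFP and density less affected; inactive means any of these conditions unmet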
MT1-MMP act inh = blocks activation of human MT1-MMP; HT1080 RFP-PRO-GFP cells, GFP/RFP ratio fluorescence, overnight; percent of plate control window, DMSO zero; GFP/RFP ratio change, % at 20 µM; 360,000 compounds, 0.061% hits;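 active means GFP/RFP ratio change of at least 30% with cell ATP level not reduced by more than half and red fluorescence within 50% of control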
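Assay system – RFP-PRO-GFP reporter HT1080 cells · Compound dosing – single dose of 20 µM compound, 1% DMSO final · Incubation – overnight compound exposure at 37 °C · Measure – GFP/RFP fluorescence ratio · Benchmarks – DMSO wells and RFP-L50D-GFP cells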
Cneo AK release = Cryptococcus neoformans lysis via adenylate kinase release; C. neoformans lysis, adenylate kinase release luminescence, 4 h; normalised: neutral wells 0, clomiphene wells 100; lysis activity, % at 15 µM; 360,000 compounds, 0.2% hits;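 active means mean lysis activity across replicates of at least 80%, whatever share of replicates individually reach that level; inactive means mean lysis activity below 80%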
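Material: C. neoformans cells; Schedule: 4 h static compound exposure, 37 °C, read 1 h post-reagent; Measured by: adenylate kinase release luminescence; Read-out: signal increase indicating cell lysis; Controls: Clomiphene as positive lysis control.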
A number is an active result; i = inactive; nt = no result shown; ! = a repeat was not active.

SMILES	DAGLB inhibitor	hiPSC survival	SKN-1 block	rRNA inh HTS	MT1-MMP act inh	Cneo AK release
COC(=O)c1c(-c2ccc(OC)cc2)sc2cc(OC)c(OC)cc12	i	i	i	-24	i	i
N/C(Cc1ccc(Cl)cc1Cl)=N\OC(=O)c1ccc(Br)o1	i	i	i	-22	i	i
CC(C)CC#Cc1ccc([C@H]2[C@H](CO)N3C(=O)CN(S(C)(=O)=O)C[C@@H]23)cc1	nt	nt	nt	i	nt	nt
Cc1ccc2[nH]c(C)c(CCNC(=O)c3cc4cc([N+](=O)[O-])ccc4oc3=O)c2c1	i	i	i	nt	i	nt
Cc1ccc(N=Nc2cc(C)ccc2N)cc1	i	i	i	-52.8	i	nt
O=C(C1CCCC1)N1CCCCN2[C@H](CO)[C@@H](c3ccc(-c4cccc(F)c4)cc3)[C@@H]2C1	nt	nt	nt	nt	nt	i
Cc1ccc(-c2nc3cccnc3o2)cc1NC(=O)COc1ccc(Cl)cc1C	i	i	i	nt	i	i
CCOC(=O)c1c(CS(=O)(=O)c2ccccc2)n(C)c2cc(Br)c(O)cc12	i	i	i	-19	i	i
CC1CCCCN1S(=O)(=O)c1ccc(C(=O)Nc2sccc2C(N)=O)cc1 (stereo not drawn)	i	i	40	i	i	i
C[C@@H]1CN([C@@H](C)CO)C(=O)c2cc(C3=CCCCC3)cnc2O[C@@H]1CN(C)C(=O)c1cccnc1	nt	nt	nt	i	nt	i
CCC(=O)N(C)C[C@H]1Oc2cc(C3=CCCC3)ccc2S(=O)(=O)N([C@H](C)CO)C[C@H]1C	nt	nt	nt	i	nt	i
COc1cc(CO)cc(I)c1O[C@H]1C=C(C(=O)NCCO)C[C@@H](N(CC2CCCCC2)C(=O)c2cc3ccccc3oc2=O)[C@@H]1O	nt	nt	nt	nt	nt	92
O=C(N/N=C/c1ccccn1)c1ccccc1	i	i	i	-26	i	i
O=C(NC1CCCC1)N[C@@H]1CC[C@@H](CC(=O)N2CCOCC2)O[C@H]1CO	nt	nt	nt	i	nt	i
COc1cccc(-n2nnnc2SCC(=O)NCc2ccc3c(c2)OCO3)c1	i	i	i	-21.1	i	i
C#Cc1ccc([C@H]2C=C(C(=O)N3CCOCC3)O[C@@H](OCCCCO)C2)cc1	nt	nt	nt	nt	nt	i
Cc1ccc(CN=c2c([N+](=O)[O-])nn(-c3cccc(Cl)c3)n2O)cc1	i	i	i	-24.0	i	i
Cc1ccc(C(=O)O/N=C(\N)c2ccccn2)c(Cl)c1	i	i	i	i	i	i
Cc1cc(C)c2[nH]c(C(=O)Nc3ccc4c(c3)OCO4)cc2c1	i	i	i	i	i	nt
O=C(Nc1ccc(F)cc1)N[C@H]1CC[C@H](CCNC(=O)c2ccccc2F)O[C@H]1CO	nt	nt	nt	i	nt	nt
COCCNC(=O)C[C@@H]1C[C@H]2c3cc(NC(=O)C4CCC4)ccc3O[C@H]2[C@H](CO)O1	nt	nt	nt	i	nt	i
C=CCOc1c(Br)cc(C2C3=C(CCCC3=O)N(C)C3=C2C(=O)CCC3)cc1OCC	i	i	i	-34	i	nt
O=S(=O)(NC1CCCC1)c1cccc(-c2nnc(-c3ccccc3)o2)c1	i	i	i	nt	i	i
COc1ccc(C[C@H]2CCc3cnnn3COC[C@H](Cc3ccccc3)NC2=O)cc1	nt	nt	nt	i	nt	i
COc1ccc(CCN(C)C(=O)c2cc(-c3ccc(C)cc3)nc3ccccc23)cc1OC	i	i	i	i	i	i
SMILES	DAGLB inhibitor	hiPSC survival	SKN-1 block	rRNA inh HTS	MT1-MMP act inh	Cneo AK release
NS(=O)(=O)c1cccc(NC(=O)CSc2nnc(-c3ccccc3F)n2C2CC2)c1	i	i	i	-29	i	i
COCC(=O)N(C)C[C@H]1Oc2cc(-c3ccccc3F)ccc2S(=O)(=O)N([C@H](C)CO)C[C@H]1C	nt	nt	nt	i	nt	i
Cc1cc(C)c2c3c(c(-c4ccccc4)n2n1)c(=O)n(C)c(=O)n3C	i	i	i	i	i	i
O=C(C[C@@H]1C[C@H]2c3cc(NC(=O)c4cccnc4)ccc3O[C@H]2[C@@H](CO)O1)NCCc1ccccc1	nt	nt	nt	i	nt	i
COc1cccc(S(=O)(=O)Nc2ccc3c(c2)[C@H]2C[C@H](CC(=O)N(C)C)O[C@@H](CO)[C@H]2O3)c1	nt	nt	nt	i	nt	98.8
Cc1ccn2cc(-c3cccc(S(=O)(=O)N4CCCCC4)c3)nc2c1	i	i	i	-44	i	i
CC1=C(C(=O)OCc2ccccc2)C(c2ccc(Br)cc2)NC(=O)N1CCCCCC(=O)O (stereo not drawn)	i	i	i	-26.1	i	i
COc1cccc(CN2CCCCN3[C@@H](CO)[C@H](c4ccc(C#Cc5cccnc5)cc4)[C@@H]3C2)c1	nt	nt	nt	-17.8	nt	i
CCNC(=O)C[C@H]1CC[C@@H]2[C@H](COC[C@@H](O)CN2Cc2ccccc2F)O1	nt	nt	nt	i	nt	i
O=C(C1CCOCC1)N1C[C@H]2[C@@H](c3ccccc31)[C@@H](CO)N2Cc1ccccc1Cl	nt	nt	nt	i	nt	100.0
CCOC(=O)C1=C(C)OC(=Cc2ccccc2)C1=O	i	i	i	i	i	nt
CS(=O)(=O)N1CC2(C1)[C@H](c1ccccc1)[C@H](CO)N2C(=O)c1ccccc1	nt	nt	nt	i	nt	nt
CCS(=O)(=O)N[C@H]1C=C[C@H](CC(=O)Nc2ccccc2)O[C@H]1CO	nt	nt	nt	i	nt	nt
C[C@@H]1CN([C@@H](C)CO)C(=O)CCCn2nncc2CO[C@H]1CN(C)Cc1cccc(C(F)(F)F)c1	i	i	i	i	i	120!
Cc1ccc(CSc2nnc(C(F)(F)F)n2Cc2ccc(F)cc2)cc1	i	i	i	-27.1	i	i
Clc1ccc(/C=C\c2nccc3c2[nH]c2ccccc23)cc1	i	i	i	-24.9	i	nt
COCOCCn1cc(CN2CCS(=O)(=O)N(Cc3ccc(-c4cccc(N(C)C)c4)cc3)C(C(C)C)C2=O)nn1 (stereo not drawn)	i	i	35.7	i	i	nt
CCCC(=O)N1CCC2(CC1)CN(C(=O)c1ccc(F)cc1)[C@H](CO)c1[nH]c3cc(OC)ccc3c12	nt	nt	nt	i	nt	nt
C/C=C/c1cnc2c(c1)C(=O)N([C@@H](C)CO)C[C@@H](C)[C@@H](CN(C)C(=O)NC1CCCCC1)O2	nt	nt	nt	i	nt	i
O=C(Nc1nccs1)C(F)(F)C(F)(F)C(F)(F)C(=O)Nc1nccs1	i	i	i	-27	i	i
CCS(=O)(=O)Nc1ccc2c(c1)C(=O)N(C)[C@H]1CC[C@H](CC(=O)Nc3ccc(Cl)cc3)O[C@@H]1CO2	nt	nt	nt	i	nt	i
COc1ccc(-n2nc(C#N)c(Cl)cc2=O)cc1	nt	i	i	-43	i	nt
C=CCN1C=C/C(=C\C=C(C#N)C#N)c2ccccc21	i	i	35.2	i	i	nt
N#C[C@H]1[C@@H](c2ccccc2)[C@@H](CO)N1S(=O)(=O)c1ccc(F)cc1	nt	nt	nt	i	nt	i
O=C(c1nc[nH]c1C(=O)N1CCc2ccccc2C1)N1CCc2ccccc2C1	i	i	38	i	i	i
COc1ccc(NC(=O)Nc2cccc3c2O[C@@H](CN(C)Cc2ccc(Cl)c(Cl)c2)[C@H](C)CN([C@@H](C)CO)C3=O)cc1	nt	nt	nt	i	nt	nt
COc1ccc2nc(N3C(=O)C(O)=C(C(=O)c4ccco4)C3c3ccccc3OC)sc2c1 (stereo not drawn)	i	i	i	-32	i	i
O=C(NC1CCCC1)N1CCCCN2[C@H](C1)[C@H](c1ccc(-c3cncnc3)cc1)[C@@H]2CO	nt	nt	nt	i	nt	i
